Screen size: about 330,000 compounds; about 1,100 (0.33%) were called active.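 How the source made its calls: active means versus positive control, 20 µM dose yields 30% or more activation; inactive means the rest.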 Many of the other results were omitted from the sample, so actives are more common in it than they were.

The test is described as follows: IRE1-XBP1 pathway stimulators – cell-based, CHO-XBP1 luciferase reporter, luminescence, uHTS, primary screen (AID 463104).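 Further: 100% = tunicamycin at 10 µg/mL and 0% = DMSO only wells.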 The conditions noted are these: IRE1-XBP1 UPR activation, at 20 µM, stronger effect = higher value, percent of tunicamycin response, DMSO as zero. Put shortly: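 Material – CHO cell line with stable XBP1 luciferase reporter · Buffer or medium – F12 plus 10% FBS · Compound – single point, 20 µM final compound, 1% DMSO · Schedule – 16-18 h cell attachment at 37 °C, then 6 h compound exposure · Signal – Steady-Glo luminescence read · Benchmarks – high control tunicamycin 10 µg/mL final, low control DMSO vehicle only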
For the molecule `O=C(CNC(=O)c1cccnc1)N/N=C/c1cc(Br)c(O)c(Br)c1`, the activation is -5.3% (inactive). Under `COc1ccccc1C(=O)NCCC(=O)NCC(c1ccco1)N1CCCCC1` (centres undefined) stands -0.9% (inactive); under `Nc1nc(CC(=O)CSc2ccc(Cl)cc2)nc(Nc2ccc(F)cc2)n1`, 75% (active). The value for `c1ccc(-c2csc(N3CCc4ccccc4C3)n2)cc1` was 2.31% (inactive); that for `CCCNC(=O)CCn1nc(-c2ccccc2)c2ccccc2c1=O` was 1.25% (inactive). Under `CS(=O)(=O)N(CC(=O)N/N=C/c1ccccn1)c1ccc(Oc2ccccc2)cc1` stands 1.21% (inactive); under `CC(=O)Nc1ccc(CC#N)cc1`, -1.91% (inactive); under `Cc1ccc(SC(=O)COc2ccc(C)c(C)c2)cc1`, 65.8% (active). With `CC(C)Oc1ccc(S(=O)(=O)N2CCOCC2)cc1NC(=O)C1CSC2(C)CCC(=O)N12` (centres undefined), the activation is -2.58% (inactive).

Regarding `COc1ccccc1CNC(=O)c1ccc(Cl)c(S(=O)(=O)N2CCCC2)c1`, the activation is -2.56% (inactive). As for `CCOc1ccc(NS(=O)(=O)c2ccc(C(=O)NCC(c3ccccc3OC)N3CCCC3)cc2)cc1` (centres undefined), the activation was -3.45% (inactive). The value for `N#CC(=C1SC=CS1)c1nc(-c2ccccc2)cs1` was 30.8% (active); that for `O=C(Nc1nnc(-c2ccccc2F)s1)c1ccccc1F` was 4.27% (inactive). Under `Cc1ccc2nnn(Cc3cccc(C(C)(C)C)c3O)c2c1` stands -2.21% (inactive); under `CNc1nc(Nc2ccc(C)c(Cl)c2)nc(N)c1[N+](=O)[O-]`, 10.8% (inactive). Under `O=S(=O)(c1ccc(-c2ccno2)s1)N1CCCCC1` stands -1.02% (inactive).

Consider `CCn1c2ccccc2c2cc(NC(=S)N3CCOCC3)ccc21`, for which the activation was -1.32% (inactive). Under `CCN(CC)CCn1c(/N=C/c2cc(Br)ccc2O)nc2ccccc21` stands -2.54% (inactive); under `CC1(C)C=C2[C@H]3CC[C@@H]4[C@@]5(C)CCC(=O)C(C)(C)[C@@H]5CC[C@@]4(C)[C@]3(C)CC[C@@]2(C(=O)O)CC1`, 2.72% (inactive); under `COC(=O)c1c(NC(=O)CN2CCN(S(=O)(=O)c3ccccc3[N+](=O)[O-])CC2)sc2c1CCC(C)C2` (centres undefined), -0.95% (inactive). The value for `Cc1cc2c(C)nc(N/N=C/c3ccccc3)nc2o1` was 4.19% (inactive). Consider `N#C/C(=C\c1ccc(O)c(O)c1)C(=O)NCc1ccccc1`, for which the activation is 21.5% (inactive).

As for `CCN(CC(=O)NCc1ccc(Cl)cc1)C(=O)CSc1ccccc1`, the activation was -3.45% (inactive).

Take `Cc1cc(C)c(C#N)c(SCC(=O)Nc2ccccc2)n1`: the activation was -0.84% (inactive). Under `Cc1cccc(NC(=O)c2ccc(S(=O)(=O)N(C)c3ccccc3)cc2)n1` stands -2.2% (inactive); under `CCCOc1cccc(C(=O)Nc2nnn(CCC)n2)c1`, 0.81% (inactive). The value for `Cc1ccc(CN2CCN(/N=C/c3cccnc3)CC2)c(C)c1` was 1.33% (inactive); that for `O=C(C[C@H]1C/C=C\C[C@@H](NC(=O)OCC2c3ccccc3-c3ccccc32)C(=O)O[C@@H](c2ccccc2)CNC1=O)N[C@H](CO)Cc1ccccc1` was 100% (active); that for `Nc1c(NCCc2ccccc2)c2ccccc2oc1=O` was -1.1% (inactive). The value for `O=C(NCCCN1CCCCC1)c1ccc2c(c1)NC(=O)C(N1CCOCC1)S2` (centres undefined) was -1.68% (inactive); that for `O=C(Nc1ccc2nc3n(c(=O)c2c1)CCCCC3)c1ccccc1Cl` was 45.2% (active). For `O=C(N/C(=C/c1ccc(Cl)cc1)C(=O)N1CCCCC1)c1ccco1`, the activation is -3.57% (inactive). For the molecule `CCCc1cc(=O)[nH]c2nnc(SCC(=O)Nc3nnc(SCC)s3)n12`, the activation was -0.61% (inactive). Consider `CCCc1nc2c(c(=O)c3ccccc3n2C)c(=O)n1C1CCCCCC1`, for which the activation is 32.4% (active).

Turning to `Cc1ccc(S/C(=N\S(=O)(=O)c2ccc(Cl)cc2)c2ccccc2)cc1`, the activation is 43.5% (active). `Clc1ccc(CSc2nnc([C@@H]3CCCN3)o2)cc1`: the activation was 0.7% (inactive).

For the molecule `O=C(COC(=O)/C=C/c1cn(-c2ccccc2)nc1-c1cccnc1)Nc1ccc(Cl)cc1Cl`, the activation is 43.9% (active). The value for `CCOC1CCCCC1NS(=O)(=O)c1ccc(Cl)cc1` (centres undefined) was -1.12% (inactive); that for `CSc1nc2c(c(=O)[nH]1)C(c1cccc(Cl)c1Cl)CC(=O)N2` (centres undefined) was -1.96% (inactive).

(Values after PubChem BioAssay AID463104 (Sanford-Burnham Center for Chemical Genomics, 2010).)
